Results taken from PMC3402649 (Peptides, 2012).
Ends that are not written are not given here. * marks the point of attachment. Octanoyl = CCCCCCCC(=O)*

Columns and labels:
E. coli (ATCC 27325) = test: Agar plate-based bactericidal assay; format: cell-based, Escherichia coli
How it was run: (§1)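 Bacteria were grown aerobically overnight in BHI broth at 37°C, washed twice in PBS and suspended at 10^5 cells/mL in 10 mM sodium phosphate, pH 6.8. Suspensions were exposed to the test peptide over a range of concentrations for 2 h at 37°C, aerobically. For salt sensitivity, NaCl was added at 0–150 mM, with 25 μg/ml test peptide or 1 μg/ml reference peptide. Samples were diluted in PBS, plated on BHI agar overnight at 37°C and counted for CFU. Survival is expressed as a percentage of untreated; mean ± SD of three independent experiments.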

[1] = test system: P. aeruginosa (ATCC 15692); test: Agar plate-based bactericidal assay; format: cell-based, Pseudomonas aeruginosa
How it was run: as §1

E. coli = test: Measurement of zeta-potential of bacteria treated with peptide; design: species or system Escherichia coli; settings: 5 and 20 μg peptide/10^5 bacterial cells, 10 mM NaPi, 20 min, 37°C
How it was run: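 Overnight E. coli cultures were washed in PBS and resuspended at 10^8 cells/mL in 10 mM sodium phosphate. Cells were added to phosphate buffer containing peptide to give 5 or 20 μg peptide per 10^5 cells, then incubated 20 min at 37°C. Zeta potential was read on a particle sizer/zetasizer, and the mean was computed by the Smoluchowski equation. Values are mean ± SD of three independent experiments.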

E. faecalis (ATCC 29212) = test: Agar plate-based bactericidal assay; format: cell-based, Enterococcus faecalis; settings: range of ghrelin concentrations tested; data not shown
[2] = LL37 1 μg/ml, 10 mM NaPi pH 6.8 with NaCl 0 to 150 mM, dose-dependent
[3] = physiological NaCl concentration (150 mM) in 10 mM NaPi pH 6.8, AG 25 μg/ml

Substance	effect of NaCl on bactericidal activity (in words) (E. coli (ATCC 27325); [2])	effect of NaCl on bactericidal activity (in words) [1, 2]	effect on zeta-potential of E. coli (in words) (E. coli)	bactericidal effects (in words) (E. faecalis (ATCC 29212))	effect of NaCl on bactericidal activity (in words) (E. coli (ATCC 27325); [3])	effect of NaCl on bactericidal activity (in words) [1, 3]
LL37 (LLGDFFRKSKEKIGKEFKRIVQRIKDFLRNLVPRTES; Antibacterial peptide LL-37; UniProt P49913 134-170, looked up) [reference compound]	attenuated	attenuated	increased the zeta-potential of E. coli			
desacylated ghrelin (GSSFLSPEHQRVQQRKESKKPPAKLQPR; Ghrelin-28 non-acylated; UniProt Q9UBU3 24-51, looked up) [DAG]				neither AG nor DAG showed significant bactericidal effects		
acylated ghrelin (GSS(Octanoyl)FLSPEHQRVQQRKESKKPPAKLQPR; UniProt Q9UBU3 24-51, looked up) [AG]				neither AG nor DAG showed significant bactericidal effects	decreased	decreased
